ChEMBL document CHEMBL1144663, “1-Aryl-tetrahydroisoquinoline analogs as active anti-HIV agents in vitro” (Bioorg Med Chem Lett, 2008)
≈ marks a conversion by molar mass, not a printed value.

Legend:
[1] = Cytotoxicity against human C8166 cells after 72 hrs by MTT method; assay type: cell-based
Procedure, shortened: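 Supernatant discarded, MTT (5 mg/mL in PBS) added for 4 h, formazan dissolved in 50% DMF–20% SDS, absorbance 595/630 nm. CC50 (50% reduction of viable cells) taken from dose–response curve.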

[2] = Selectivity index, ratio of CC50 for C8166 cells to EC50 for HIV1 3B; assay type: functional
Procedure, shortened: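 Ratio of CC50 (MTT, uninfected C8166, 72 h) to EC50 (syncytium reduction, HIV-1 IIIB-infected C8166, MOI 0.06, 3 days), both determined in this work.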

[3] = test system: Human immunodeficiency virus 1; experiment: Antiviral activity against HIV1 3B in C8166 cells by syncytium reduction assay; assay type: functional, organism-based; settings: Human immunodeficiency virus 1, 3B
Procedure, shortened: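 C8166 cells (4 × 10⁵/mL) exposed to serial compound concentrations and infected with HIV-1 IIIB at MOI 0.06; zidovudine positive control. After 3 days of culture, syncytia counted per well by inverted microscopy; percent inhibition versus infected untreated control; EC50 is concentration protecting cells from viral cytopathogenicity by 50%.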

[4] = biological target: Human immunodeficiency virus type 1 reverse transcriptase (Human immunodeficiency virus 1) (UniProt Q72547); experiment: Inhibition of HIV1 recombinant reverse transcriptase at 200 ug/ml
[5] = biological target: Human immunodeficiency virus type 1 reverse transcriptase (Human immunodeficiency virus 1) (UniProt Q72547); experiment: Inhibition of HIV1 recombinant reverse transcriptase at 210 ug/ml
[6] = test system: Human immunodeficiency virus; experiment: Inhibition of HIV replication in H9 cells; assay type: functional, organism-based; settings: Human immunodeficiency virus 1, H9

Compound | CC50 at 72 h [1] | Ratio CC50/EC50 [2] | EC50 [3] | Inhibition [4] | Inhibition [5] | EC50 [6]
COc1ccc(C2NCCc3cc(O)c(O)cc32)cc1 (centres undefined) | > 738 µM | >22 | 34.1 µM |  |  | 
Cc1ccc(C2NCCc3cc(O)c(O)cc32)cc1 (centres undefined) | > 784 µM | >95 | 8.2 µM | 28% |  | 
Oc1cc2c(cc1O)C(c1ccccn1)NCC2 (centres undefined) | > 826 µM | >11 | 48.4 µM |  |  | 
COc1cc2c(cc1OC)C(c1ccccc1Cl)NCC2 (centres undefined) | 249 µM | 4.3 | 58.4 µM |  |  | 
COc1cc2c(cc1OC)C(c1ccco1)NCC2 (centres undefined) | 572 µM | 3.8 | 152 µM |  |  | 
N#Cc1ccc(C2NCCc3cc(O)c(O)cc32)cc1 (centres undefined) | > 752 µM | >14 | 53.7 µM |  |  | 
Oc1cc2c(cc1O)C(c1ccco1)NCC2 (centres undefined) | > 866 µM | >14 | 61.7 µM |  |  | 
COc1cc2c(cc1OC)C(c1cccc(Br)c1)NCC2 (centres undefined) | 107 µM | 2.4 | 43.5 µM |  |  | 
COc1ccc(C2NCCc3cc(OC)c(OC)cc32)cc1 (centres undefined) | 312 µM | 2.5 | 127 µM |  |  | 
Cc1ccccc1C1NCCc2cc(O)c(O)cc21 (centres undefined) | > 784 µM | >13 | 61.9 µM |  |  | 
Oc1cc2c(cc1O)C(c1cccc3ccccc13)NCC2 (centres undefined) | 47.4 µM | 1.9 | 33.2 µM |  |  | 
Oc1cc2c(cc1O)C(c1cccc(Br)c1)NCC2 (centres undefined) | > 625 µM | >12 | 53.5 µM |  |  | 
COc1cc2c(cc1OC)C(c1cccc(Cl)c1)NCC2 (centres undefined) | 184 µM | 5.9 | 31.8 µM |  |  | 
COc1cc2c(cc1OC)C(c1ccc(C(F)(F)F)cc1)NCC2 (centres undefined) | 30.9 µM | <1 | 27.8 µM |  |  | 
COc1ccc(C2NCCc3cc(OC)c(OC)cc32)c(OC)c1 (centres undefined) | 227 µM | 5.2 | 43.8 µM |  |  | 
CC1NCCc2ccc(O)c(O)c21 (centres undefined) |  |  |  |  | 48% | 
COc1cc2c(cc1OC)C(c1ccc(C)cc1)NCC2 (centres undefined) | 281 µM | 4.2 | 67.3 µM |  |  | 
COc1ccc(C2NCCc3cc(O)c(O)cc32)c(OC)c1 (centres undefined) | > 664 µM | >14 | 46.5 µM |  |  | 
CC1NCCc2cc(O)c(O)cc21 (centres undefined) |  |  |  |  |  | 0.117 µg/mL (≈ 0.653 µM)
Cc1cn([C@H]2C[C@H](N=[N+]=[N-])[C@@H](CO)O2)c(=O)[nH]c1=O [ZIDOVUDINE] | > 749 µM | >68091 | 0.011 µM |  |  | 

Compound | CC50 at 72 h [1] | Ratio CC50/EC50 [2] | EC50 [3] | Inhibition [4] | Inhibition [5] | EC50 [6]
Oc1cc2c(cc1O)C(c1ccc(C(F)(F)F)cc1)NCC2 (centres undefined) | 42.3 µM | 1.5 | 27.6 µM |  |  | 
Oc1cc2c(cc1O)C(c1ccccc1Br)NCC2 (centres undefined) | > 625 µM | >26 | 23.7 µM |  |  | 
Oc1cc2c(cc1O)C(c1ccc3ccccc3c1)NCC2 (centres undefined) | > 687 µM | >130 | 5.3 µM | 30% |  | 
COc1cc2c(cc1OC)C(c1ccccc1)NCC2 (centres undefined) | 294 µM | 2.4 | 120 µM |  |  | 
Oc1cc2c(cc1O)C(c1cccc(Cl)c1)NCC2 (centres undefined) | > 727 µM | >159 | 4.6 µM | 20% |  | 
COc1cc2c(cc1OC)C(c1cccc3ccccc13)NCC2 (centres undefined) | 64.8 µM | 2.9 | 22.6 µM |  |  | 
COc1cc2c(cc1OC)C(c1ccccn1)NCC2 (centres undefined) | 444 µM | 2.8 | 171 µM |  |  | 
Oc1cc2c(cc1O)C(c1ccccc1Cl)NCC2 (centres undefined) | > 727 µM | >14 | 51.8 µM |  |  | 
COc1cc2c(cc1OC)C(c1ccc3ccccc3c1)NCC2 (centres undefined) | 54.6 µM | 7.9 | 6.9 µM |  |  | 
COc1cc2c(cc1OC)C(c1ccc(Br)cc1)NCC2 (centres undefined) | 37.9 µM | 2.2 | 16.9 µM |  |  | 
COc1ccccc1C1NCCc2cc(O)c(O)cc21 (centres undefined) | > 738 µM | >18 | 42.2 µM |  |  | 
COc1cc2c(cc1O)[C@@H](Cc1ccc(O)cc1)NCC2 |  |  |  |  |  | 0.8 µg/mL (≈ 2.8 µM)
COc1cc2c(cc1OC)C(c1ccccc1Br)NCC2 (centres undefined) | 89 µM | 2.8 | 31.3 µM |  |  | 
COc1cc2c(cc1OC)C(c1ccccc1F)NCC2 (centres undefined) | 175 µM | 2.8 | 69 µM |  |  | 
Oc1cc2c(cc1O)C(c1ccccc1)NCC2 (centres undefined) | > 830 µM | >12 | 67.3 µM |  |  | 
COc1cc2c(cc1OC)C(c1ccccc1C)NCC2 (centres undefined) | 197 µM | 4.6 | 42.5 µM |  |  | 
Oc1cc2c(cc1O)C(c1ccccc1F)NCC2 (centres undefined) | > 772 µM | >13 | 58.4 µM |  |  | 
COc1cc2c(cc1OC)C(c1ccccc1OC)NCC2 (centres undefined) | 555 µM | 12 | 45.9 µM |  |  | 
Oc1cc2c(cc1O)C(c1ccc(Br)cc1)NCC2 (centres undefined) | > 625 µM | >18 | 36.2 µM |  |  | 
